# Laboratory results as given in ChEMBL document CHEMBL1129041, “Design of orally active dual inhibitors of neutral endopeptidase and angiotensin-converting enzyme with long duration of action” (J Med Chem, 1996).
# Tests used:
# Neprilysin = target: T1, Neprilysin (Oryctolagus cuniculus, UniProt P08049); assay: In vitro inhibition of neutral endopeptidase
# T1 sequence (P08049 whole entry): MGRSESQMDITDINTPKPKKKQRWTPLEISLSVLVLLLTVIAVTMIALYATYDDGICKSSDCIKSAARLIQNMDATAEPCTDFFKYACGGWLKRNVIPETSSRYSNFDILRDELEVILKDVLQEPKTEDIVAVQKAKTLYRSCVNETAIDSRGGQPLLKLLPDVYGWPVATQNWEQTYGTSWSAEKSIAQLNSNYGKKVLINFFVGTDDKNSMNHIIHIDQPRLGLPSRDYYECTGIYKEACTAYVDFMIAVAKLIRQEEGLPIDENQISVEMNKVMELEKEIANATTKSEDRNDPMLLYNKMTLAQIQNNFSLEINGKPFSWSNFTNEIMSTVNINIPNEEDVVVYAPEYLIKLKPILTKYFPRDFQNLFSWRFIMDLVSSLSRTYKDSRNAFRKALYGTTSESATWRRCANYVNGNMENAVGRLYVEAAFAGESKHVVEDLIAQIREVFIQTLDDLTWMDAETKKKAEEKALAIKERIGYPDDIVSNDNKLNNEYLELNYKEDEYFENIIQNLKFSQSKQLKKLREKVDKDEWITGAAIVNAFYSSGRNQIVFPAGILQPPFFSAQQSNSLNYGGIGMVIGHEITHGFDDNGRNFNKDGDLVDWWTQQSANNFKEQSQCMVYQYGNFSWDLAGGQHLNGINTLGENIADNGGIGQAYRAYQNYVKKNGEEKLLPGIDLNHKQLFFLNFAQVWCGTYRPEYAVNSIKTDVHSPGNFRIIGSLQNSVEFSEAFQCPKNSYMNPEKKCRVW
# In short: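 NEP purified from rabbit kidney, 1 pmol/100 µL final, preincubated 15 min at 25 °C with increasing inhibitor concentrations in 50 mM Tris-HCl pH 7.4. Substrate [3H]-D-Ala2-Leu-enkephalin at 20 nM final, 30 min; stopped with 0.5 M HCl. [3H]Tyr-D-Ala-Gly separated on polystyrene beads and counted by scintillation. IC50 is the mean ± SEM of three independent experiments run in triplicate.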
# [1] = target: T2, Angiotensin-converting enzyme (Rattus norvegicus, UniProt P47820); assay: In vitro inhibition of rat angiotensin I converting enzyme
# T2 sequence (P47820 whole entry): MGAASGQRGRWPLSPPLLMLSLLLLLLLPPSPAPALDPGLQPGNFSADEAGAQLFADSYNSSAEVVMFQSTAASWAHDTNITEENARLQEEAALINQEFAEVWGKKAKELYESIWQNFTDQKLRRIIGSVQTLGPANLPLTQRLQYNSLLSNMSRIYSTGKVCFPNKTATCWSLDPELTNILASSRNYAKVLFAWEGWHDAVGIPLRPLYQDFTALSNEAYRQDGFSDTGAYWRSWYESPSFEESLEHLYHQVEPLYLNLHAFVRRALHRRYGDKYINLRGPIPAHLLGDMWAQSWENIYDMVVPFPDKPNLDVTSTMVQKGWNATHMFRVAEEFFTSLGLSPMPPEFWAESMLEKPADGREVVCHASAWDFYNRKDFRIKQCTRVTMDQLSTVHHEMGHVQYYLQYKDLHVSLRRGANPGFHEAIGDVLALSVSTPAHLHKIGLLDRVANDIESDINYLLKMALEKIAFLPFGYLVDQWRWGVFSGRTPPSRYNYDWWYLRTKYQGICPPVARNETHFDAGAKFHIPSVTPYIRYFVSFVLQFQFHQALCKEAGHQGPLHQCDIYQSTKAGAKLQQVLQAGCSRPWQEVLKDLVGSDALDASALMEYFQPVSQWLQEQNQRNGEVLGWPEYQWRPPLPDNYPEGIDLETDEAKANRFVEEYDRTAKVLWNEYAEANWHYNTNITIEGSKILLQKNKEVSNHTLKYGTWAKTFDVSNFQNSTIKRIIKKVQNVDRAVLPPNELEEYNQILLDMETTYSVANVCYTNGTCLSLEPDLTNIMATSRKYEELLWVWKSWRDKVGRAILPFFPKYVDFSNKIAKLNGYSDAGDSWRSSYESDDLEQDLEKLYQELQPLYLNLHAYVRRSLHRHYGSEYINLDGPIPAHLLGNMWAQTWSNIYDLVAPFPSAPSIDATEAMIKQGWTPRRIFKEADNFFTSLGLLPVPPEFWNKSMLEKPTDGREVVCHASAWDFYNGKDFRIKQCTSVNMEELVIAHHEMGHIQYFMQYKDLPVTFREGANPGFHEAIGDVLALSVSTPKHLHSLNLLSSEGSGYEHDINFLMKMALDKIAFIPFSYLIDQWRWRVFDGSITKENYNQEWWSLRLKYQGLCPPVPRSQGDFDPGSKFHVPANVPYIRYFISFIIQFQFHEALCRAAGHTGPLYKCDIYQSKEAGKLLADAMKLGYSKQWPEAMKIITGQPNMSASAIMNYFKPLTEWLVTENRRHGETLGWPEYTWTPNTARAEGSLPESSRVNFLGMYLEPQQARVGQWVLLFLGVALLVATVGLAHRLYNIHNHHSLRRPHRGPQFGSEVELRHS
# In short: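 ACE purified from rat testis, 0.02 pmol/100 µL final, preincubated 15 min at 37 °C with varying inhibitor in 50 mM Tris-HCl pH 8.0. N-Cbz-Phe-His-Leu added to 0.05 mM final, 15 min; stopped with 2 M NaOH. His-Leu measured fluorimetrically (ex 365, em 495 nm) against a His-Leu calibration curve. IC50 is the mean ± SEM of three experiments in triplicate.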
Structure (SMILES),IC50 (Neprilysin) [nM],IC50 [1] [nM]
Cc1ccc([C@H]2CC[C@@H](C(=O)O)N2C(=O)CNC(=O)[C@@H](S)Cc2ccc(O)cc2)cc1,5.5,2.5
O=C(NCC(=O)N1[C@@H](c2ccccc2O)CC[C@H]1C(=O)O)[C@@H](S)Cc1ccc(O)cc1,3.5,0.6
Cc1ccc([C@H]2CC[C@@H](C(=O)O)N2C(=O)CNC(=O)[C@@H](S)Cc2ccccc2)cc1,12.5,6.8
Cc1ccccc1[C@H]1CC[C@@H](C(=O)O)N1C(=O)CNC(=O)[C@@H](S)Cc1ccccc1,5.3,3.1
O=C(NCC(=O)N1[C@@H](c2ccccc2)CC[C@H]1C(=O)O)[C@@H](S)Cc1ccccc1,1.6,0.55
"Cc1ccccc1C1CC[C@@H](C(=O)O)N1C(=O)CNC(=O)[C@@H](S)Cc1ccc(O)cc1 (single isomer, unassigned)",2.7,5
O=C(NCC(=O)N1[C@@H](c2cccc(O)c2)CC[C@H]1C(=O)O)[C@@H](S)Cc1ccc(O)cc1,1.6,0.7
